{
  "source": "ChEMBL document CHEMBL1671691",
  "about": "(Antimicrob Agents Chemother, 2010)",
  "key": {"Influenza A virus [1]": {"tested_on": "Influenza A virus", "experiment": "Antiviral activity against adamantane-, zanamivir-susceptible oseltamivir-resistant Influenza A virus (A/Florida/21/2008(H1N1)) harboring neuraminidase H274Y mutant infected in MDCK cells assessed as inhibition of viral replication after 3 days by microscopic analysis using crystal violet stain", "format": "functional, organism-based", "outline": "(§1)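 MDCK-ATCC confluent monolayers infected with pretitrated virus (15–45 plaques per well), 1 h adsorption at 37°C, 5% CO2, without drug. Inoculum removed, PBS wash, then 0.8% agarose overlay in MEM with drug and 3 μg/ml TPCK-trypsin. 3 days at 37°C, ethanol fixation, crystal violet stain, plaques counted. EC50 by curve fit, mean of three experiments in duplicate ± SD.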"}, "Influenza A virus [2]": {"tested_on": "Influenza A virus", "experiment": "Antiviral activity against adamantane-resistant zanamivir-,oseltamivir-susceptible Influenza A virus (A/pdm/California/05/2009 (H1N1)) harboring M2 V28I, S31N mutant infected in MDCK cells assessed as inhibition of viral replication after 3 days by microscopic analysis using crystal violet stain", "format": "functional, organism-based, Influenza A virus (A/California/05/2009(H1N1))"}, "Influenza A virus [3]": {"tested_on": "Influenza A virus", "experiment": "Antiviral activity against adamantane-, zanamivir-susceptible oseltamivir-resistant Influenza A virus (A/Georgia/20/2006(H1N1)) harboring neuraminidase H274Y mutant infected in MDCK cells assessed as inhibition of viral replication after 3 days by microscopic analysis using crystal violet stain", "format": "functional, organism-based", "outline": "(§2)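 Confluent MDCK-ATCC monolayers infected with virus diluted to give 15–45 plaques/well. Adsorption 1 h at 37°C without drug, then washed. Overlaid with 0.8% agarose in MEM containing drug plus TPCK-trypsin: 3 μg/ml for seasonal viruses, 2 μg/ml for 2009 A(H1N1). Incubated 3 days at 37°C, 5% CO2. Ethanol-fixed, crystal violet-stained, plaques counted. EC50 by curve fit; duplicates on three occasions, mean ± SD.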"}, "Influenza A virus [4]": {"tested_on": "Influenza A virus", "experiment": "Antiviral activity against adamantane-resistant zanamivir-,oseltamivir-susceptible Influenza A virus (A/pdm/California/04/2009 (H1N1)) harboring M2 V28I, S31N mutant infected in MDCK cells assessed as inhibition of viral replication after 3 days by microscopic analysis using crystal violet stain", "format": "functional, organism-based, A/California/04/2009(H1N1)", "outline": "(§3)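 Plaque reduction on confluent MDCK-ATCC monolayers: pretitrated virus (15–45 plaques per well) adsorbed 1 h at 37°C without drug, then washed with PBS. Agarose overlay (0.8%, in MEM) with drug added, 3 days at 37°C. Cells fixed with 70% ethanol, stained with crystal violet, plaques counted. EC50 from curve fitting, averaged over three separate experiments in duplicate, ± SD.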"}, "Influenza A virus [5]": {"tested_on": "Influenza A virus", "experiment": "Antiviral activity against Influenza A virus (A/Illinois/10/2009(H1N1)) harboring neuraminidase H275Y mutant infected in MDCK cells from ATCC assessed as log reduction in viral titer at 1.6 uM after 24 hrs by immunofluorescent assay", "format": "functional", "outline": "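Yield reduction in MDCK-ATCC or MDCK-Mill Hill cells infected at MOI ∼0.01. Adsorption 1 h at 4°C, washed, then DMEM with 2 μg/ml TPCK-trypsin and drug. At 24 h, supernatants were titrated by immunofluorescent focus assay on MDCK cells with anti-NP monoclonals and FITC secondary. Titres as log10 FFU per 100 μl; detection limit <10 FFU. Quadruplicate, mean ± SD.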"}, "Influenza B virus [6]": {"tested_on": "Influenza B virus", "experiment": "microbe, parasite or virus in culture", "details": "B/Memphis/20/96, MDCK, 72 h"}, "Influenza A virus [7]": {"tested_on": "Influenza A virus", "experiment": "Antiviral activity against adamantane-resistant zanamivir-,oseltamivir-susceptible Influenza A virus (A/pdm/California/04/2009(H1N1)) harboring M2 V28I, S31N mutant infected in MDCK cells assessed as determination of viral titer in cell culture at 128 uM after 24 hrs by immunofluorescence assay", "format": "functional, organism-based", "details": "A/California/04/2009(H1N1)"}, "Influenza A virus [8]": {"tested_on": "Influenza A virus", "experiment": "Antiviral activity against adamantane-, oseltamivir-, zanamivir-resistant Influenza A virus (A/Idaho/01/2009(H1N1)) harboring neuraminidase H274Y mutant infected in MDCK cells assessed as inhibition of viral replication after 3 days by microscopic analysis using crystal violet stain", "format": "functional, organism-based, Influenza A virus (A/Idaho/01/2008(H1N1))", "outline": "as §2"}, "Influenza A virus [9]": {"tested_on": "Influenza A virus", "experiment": "Antiviral activity against adamantane-resistant zanamivir-,oseltamivir-susceptible Influenza A virus (A/pdm/Mexico/4604/2009(H1N1)) harboring M2 V28I, S31N mutant infected in MDCK cells assessed as determination of viral titer in cell culture at 128 uM after 24 hrs by immunofluorescence assay", "format": "functional, organism-based", "details": "Influenza A virus (A/Mexico/4604/2009(H1N1))", "outline": "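MDCK cells (ATCC or Mill Hill) infected with 2009 pandemic H1N1 at MOI ~0.01, 1 h adsorption at 4°C, washed. DMEM with 2 μg/ml TPCK-trypsin plus drug for 24 h at 37°C. Supernatants titrated on MDCK cells by focus formation: methanol/acetic acid fixation, anti-nucleoprotein MAbs, FITC secondary, foci counted. Titre as log10 FFU per 100 μl; detection limit <10 FFU; quadruplicate wells.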"}, "Influenza B virus [10]": {"tested_on": "Influenza B virus", "experiment": "microbe, parasite or virus in culture", "details": "(B/Rochester/01/2001), MDCK, 72 h"}, "[11]": {"experiment": "Antiviral activity against adamantane-resistant zanamivir-,oseltamivir-susceptible Influenza B virus (B/Illinois/47/2005) infected in MDCK cells assessed as inhibition of viral replication after 3 days by microscopic analysis using crystal violet stain", "format": "functional, cell-based", "details": "72 h"}, "Influenza A virus [12]": {"tested_on": "Influenza A virus", "experiment": "(§4) Antiviral activity against oseltamivir-susceptible zanamivir-, adamantane-resistant Influenza A virus (A/Bethesda/956/2006(H3N2)) harboring neuraminidase R292K mutant and M2 S31N mutant infected in MDCK cells assessed as inhibition of viral replication after 3 days by microscopic analysis using crystal violet stain", "format": "functional, organism-based"}, "Influenza A virus [13]": {"tested_on": "Influenza A virus", "experiment": "as §4, with “(A/Texas/12/2007 (clone)(H3N2))” for “(A/Bethesda/956/2006(H3N2))”, “E119V” for “R292K”, “and harboring” for “and”", "format": "functional, organism-based, Influenza A virus (A/Texas/12/2007(H3N2))", "outline": "as §1"}, "Influenza A virus [14]": {"tested_on": "Influenza A virus", "experiment": "Antiviral activity against adamantane-resistant zanamivir-,oseltamivir-susceptible Influenza A virus (A/Washington/01/2007(H3N2)) harboring M2 S31N mutant infected in MDCK cells assessed as inhibition of viral replication after 3 days by microscopic analysis using crystal violet stain", "format": "functional, organism-based", "outline": "as §2"}, "Influenza A virus [15]": {"tested_on": "Influenza A virus", "experiment": "as §4, with “(A/Texas/12/2007 (clone)(H3N2))” for “(A/Bethesda/956/2006(H3N2))”, “E119I” for “R292K”, “and harboring” for “and”", "format": "functional, organism-based, Influenza A virus (A/Texas/12/2007(H3N2))"}, "Influenza A virus [16]": {"tested_on": "Influenza A virus", "experiment": "Antiviral activity against adamantane-resistant zanamivir-,oseltamivir-susceptible Influenza A virus (A/pdm/California/07/2009 (H1N1)) harboring M2 V28I, S31N mutant infected in MDCK cells assessed as inhibition of viral replication after 3 days by microscopic analysis using crystal violet stain", "format": "functional, organism-based, A/California/07/2009(H1N1)", "outline": "as §3"}, "Influenza A virus [17]": {"tested_on": "Influenza A virus", "experiment": "as §4, with “(A/Luhansk/18/2008(H1N1))” for “(A/Bethesda/956/2006(H3N2))”, “H274Y” for “R292K”, “G34E” for “S31N”", "format": "functional, organism-based"}, "Influenza B virus [18]": {"tested_on": "Influenza B virus", "experiment": "Antiviral activity against oseltamivir-susceptible zanamivir-, adamantane-resistant Influenza B virus (B/Michigan/20/2005) harboring neuraminidase H274Y mutant infected in MDCK cells assessed as inhibition of viral replication after 3 days by microscopic analysis using crystal violet stain", "format": "functional, cell-based"}},
  "note": "Calls of active or inactive are those of the source. No cut-off for these calls is given here.",
  "data": [
    {"smiles": "NC(=O)c1nc(F)cnc1O", "note": "[FAVIPIRAVIR]", "values": [
      {"measurement": "EC50", "setting": "Influenza A virus [1]", "value": 1590, "unit": "nM"},
      {"measurement": "EC50", "setting": "Influenza A virus [2]", "value": 830, "unit": "nM"},
      {"measurement": "EC50", "setting": "Influenza A virus [3]", "value": 2550, "unit": "nM"},
      {"measurement": "EC50", "setting": "Influenza A virus [4]", "value": 1970, "unit": "nM"},
      {"measurement": "log10FFU", "setting": "Influenza A virus [5]", "value": 4.9},
      {"measurement": "EC50", "setting": "Influenza B virus [6]", "value": 1210, "unit": "nM"},
      {"measurement": "Activity", "setting": "Influenza A virus [7]", "value": "Active"},
      {"measurement": "EC50", "setting": "Influenza A virus [8]", "value": 2930, "unit": "nM"},
      {"measurement": "Activity", "setting": "Influenza A virus [9]", "value": "Active"},
      {"measurement": "EC50", "setting": "Influenza B virus [10]", "value": 1400, "unit": "nM"},
      {"measurement": "EC50", "setting": "[11]", "value": 4010, "unit": "nM"},
      {"measurement": "EC50", "setting": "Influenza A virus [12]", "value": 1210, "unit": "nM"},
      {"measurement": "EC50", "setting": "Influenza A virus [13]", "value": 5220, "unit": "nM"},
      {"measurement": "EC50", "setting": "Influenza A virus [14]", "value": 4460, "unit": "nM"},
      {"measurement": "EC50", "setting": "Influenza A virus [15]", "value": 3950, "unit": "nM"},
      {"measurement": "EC50", "setting": "Influenza A virus [16]", "value": 1400, "unit": "nM"},
      {"measurement": "EC50", "setting": "Influenza A virus [17]", "value": 2930, "unit": "nM"},
      {"measurement": "EC50", "setting": "Influenza B virus [18]", "value": 5030, "unit": "nM"}
    ]}
  ]
}
